The target in experiment [1] is T1, Protein cereblon/Apoptosis regulator Bcl-2 (Homo sapiens, UniProt P10415+Q96SW2). Put plainly: Induction of CRBN-mediated Bcl-2 degradation in human HeLa cells by Western blot analysis. The class given is cell-based.
Experiment [2] deals with T2, Protein cereblon/Induced myeloid leukemia cell differentiation protein Mcl-1 (Homo sapiens, UniProt Q07820+Q96SW2). Put plainly: Induction of CRBN-mediated Mcl-1 degradation in human HeLa cells by Western blot analysis. It is filed as cell-based. The method in brief: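 HeLa cells (DMEM, 10% FBS, 37 °C, 5% CO2) treated 12 h with compound (10 µM, or 0–10 µM gradient; time course 0–24 h at 10 µM). Lysis in NP-40 buffer with protease inhibitors, equal protein loaded for SDS-PAGE and immunoblotting. Bands quantified relative to DMSO control. n=3 independent samples.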
Target sequence in this assay (Q07820 whole entry, looked up): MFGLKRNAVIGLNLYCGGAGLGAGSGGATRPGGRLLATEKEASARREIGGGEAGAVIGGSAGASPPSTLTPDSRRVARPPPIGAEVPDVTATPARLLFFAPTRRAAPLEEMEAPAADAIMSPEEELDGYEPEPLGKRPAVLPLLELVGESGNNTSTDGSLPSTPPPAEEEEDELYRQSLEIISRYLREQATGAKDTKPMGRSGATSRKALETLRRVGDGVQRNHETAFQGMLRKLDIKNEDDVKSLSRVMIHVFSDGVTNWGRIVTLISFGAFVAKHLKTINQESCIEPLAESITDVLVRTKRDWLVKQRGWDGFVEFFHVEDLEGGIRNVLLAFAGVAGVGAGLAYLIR
Target sequence in this assay (Q96SW2 whole entry, looked up): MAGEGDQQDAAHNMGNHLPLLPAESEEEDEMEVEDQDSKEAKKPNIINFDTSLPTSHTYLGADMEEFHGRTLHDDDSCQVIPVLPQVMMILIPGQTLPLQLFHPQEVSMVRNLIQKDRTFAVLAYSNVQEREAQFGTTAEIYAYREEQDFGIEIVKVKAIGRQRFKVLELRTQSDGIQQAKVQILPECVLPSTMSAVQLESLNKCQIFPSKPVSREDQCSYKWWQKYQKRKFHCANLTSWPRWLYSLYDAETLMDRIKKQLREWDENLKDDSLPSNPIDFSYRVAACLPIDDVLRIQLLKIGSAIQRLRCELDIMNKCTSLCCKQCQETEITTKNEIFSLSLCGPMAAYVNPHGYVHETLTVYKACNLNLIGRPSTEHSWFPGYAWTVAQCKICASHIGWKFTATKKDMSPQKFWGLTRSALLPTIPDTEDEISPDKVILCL

Another experiment concerns NCI-H23. Briefly: Cytotoxicity against human H23 cells incubated for 24 hrs by CCK8 assay. The class given is functional, cell-based. The method in brief: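 H23 cells seeded at 4 × 10^4 per mL in RPMI with 10% FBS, L-glutamine and pen/strep. Treated 24 h at various concentrations or with DMSO vehicle (0.05%). Viability read by CCK8 and normalized against cell-free background and untreated cultures; mean ± s.e.m., n=3.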

Experiment [3] has as its target T2, Protein cereblon/Induced myeloid leukemia cell differentiation protein Mcl-1. Briefly: Induction of CRBN-mediated Mcl-1 degradation in human K562 cells incubated for 12 hrs by Western blot analysis. The class given is cell-based. The method in brief: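 K562 cells kept in RPMI1640 with 10% FBS at 37 °C, 5% CO2. After compound treatment, cells lysed in NP-40 buffer with protease inhibitors. Equal protein run on SDS-PAGE, then immunoblotted; protein levels quantified from the blots.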
Target sequence in this assay (Q07820 whole entry, looked up): as the sequence (Q07820 whole entry, looked up) above
Target sequence in this assay (Q96SW2 whole entry, looked up): as the sequence (Q96SW2 whole entry, looked up) above

The target is the same in experiment [4]. Put plainly: Induction of CRBN-mediated Mcl-1 degradation in human HeLa cells assessed as relative abundance at 0.1 uM after 12 hrs by Western blot analysis (reference value: 1). It is filed as cell-based.
Target sequence in this assay (Q07820 whole entry, looked up): as the sequence (Q07820 whole entry, looked up) above
Target sequence in this assay (Q96SW2 whole entry, looked up): as the sequence (Q96SW2 whole entry, looked up) above
Experiment [5] has the same target. Briefly: Induction of CRBN-mediated Mcl-1 degradation in human HeLa cells assessed as Mcl-1 removal activity measured at 12 hrs by Western blot analysis. It is filed as cell-based.
Target sequence in this assay (Q07820 whole entry): as the sequence (Q07820 whole entry, looked up) above
Target sequence in this assay (Q96SW2 whole entry): as the sequence (Q96SW2 whole entry, looked up) above
Experiment [6] deals with T1, Protein cereblon/Apoptosis regulator Bcl-2. Put plainly: Induction of CRBN-mediated Bcl-2 degradation in human HeLa cells assessed as relative abundance at 10 uM measured at 2 hrs by Western blot analysis (reference value: 1). The class given is cell-based. The procedure, abridged: (§1)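 HeLa cells in DMEM with 10% FBS, exposed to 10 µM compound over a 0–24 h time course. Mcl-1 and Bcl-2 detected by immunoblot (NP-40 lysis, BCA-equalized SDS-PAGE, PVDF, ECL) and quantified relative to DMSO control; mean ± s.d., n=3 independent samples.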

The target of experiment [7] is T2, Protein cereblon/Induced myeloid leukemia cell differentiation protein Mcl-1. Put plainly: Induction of CRBN-mediated Mcl-1 degradation in human HeLa cells assessed as relative abundance at 10 uM measured at 20 hrs by Western blot analysis (reference value: 1). The class given is cell-based. The method in brief: as §1
Target sequence in this assay (Q07820 whole entry, looked up): as the sequence (Q07820 whole entry, looked up) above
Target sequence in this assay (Q96SW2 whole entry, looked up): as the sequence (Q96SW2 whole entry, looked up) above
For experiment [8], the target named is T1, Protein cereblon/Apoptosis regulator Bcl-2. Briefly: Induction of CRBN-mediated Bcl-2 degradation in human HeLa cells assessed as relative abundance at 10 uM measured at 24 hrs by Western blot analysis (reference value: 1). The class given is cell-based. The method in brief:
as §1

In experiment [9] the target is T2, Protein cereblon/Induced myeloid leukemia cell differentiation protein Mcl-1. Briefly: Induction of CRBN-mediated Mcl-1 degradation in human HeLa cells assessed as relative abundance at 10 uM after 12 hrs by Western blot analysis (reference value: 1). The class given is cell-based.
Target sequence in this assay (Q07820 whole entry, looked up): as the sequence (Q07820 whole entry, looked up) above
Target sequence in this assay (Q96SW2 whole entry, looked up): as the sequence (Q96SW2 whole entry, looked up) above
For experiment [10], the target named is T1, Protein cereblon/Apoptosis regulator Bcl-2. Put plainly: Induction of CRBN-mediated Bcl-2 degradation in human HeLa cells assessed as relative abundance at 10 uM measured at 16 hrs by Western blot analysis (reference value: 1). The class given is cell-based. The procedure, abridged: as §1
Experiment [11] deals with T2, Protein cereblon/Induced myeloid leukemia cell differentiation protein Mcl-1. Briefly: Induction of CRBN-mediated Mcl-1 degradation in human HeLa cells assessed as relative abundance at 10 uM measured at 8 hrs by Western blot analysis (reference value: 1). The class given is cell-based. The method in brief: as §1
Target sequence in this assay (Q07820 whole entry, looked up): as the sequence (Q07820 whole entry, looked up) above
Target sequence in this assay (Q96SW2 whole entry, looked up): as the sequence (Q96SW2 whole entry, looked up) above
In experiment [12] the target is T1, Protein cereblon/Apoptosis regulator Bcl-2. Briefly: Induction of CRBN-mediated Bcl-2 degradation in human HeLa cells assessed as relative abundance at 10 uM measured at 20 hrs by Western blot analysis (reference value: 1). It is filed as cell-based. The procedure, abridged:
as §1

For experiment [13], the target named is T2, Protein cereblon/Induced myeloid leukemia cell differentiation protein Mcl-1. Briefly: Induction of CRBN-mediated Mcl-1 degradation in human HeLa cells assessed as relative abundance at 10 uM measured at 16 hrs by Western blot analysis (reference value: 1). It is filed as cell-based. The procedure, abridged: as §1
Experiment [14] has the same target. Briefly: Induction of CRBN-mediated Mcl-1 degradation in human HeLa cells assessed as relative abundance at 10 uM measured at 24 hrs by Western blot analysis (reference value: 1). It is filed as cell-based. The method in brief:
as §1

For experiment [15] the target is unchanged. Put plainly: Induction of CRBN-mediated Mcl-1 degradation in human HeLa cells at 10 uM measured at 24 hrs by Western blot analysis relative to control. It is filed as cell-based. The procedure, abridged: as §1
The target of experiment [16] is T1, Protein cereblon/Apoptosis regulator Bcl-2. Put plainly: Induction of CRBN-mediated Bcl-2 degradation in human HeLa cells assessed as relative abundance at 0.3 uM after 12 hrs by Western blot analysis (reference value: 1). The class given is cell-based.
Experiment [17] concerns the target T2, Protein cereblon/Induced myeloid leukemia cell differentiation protein Mcl-1. Briefly: Induction of CRBN-mediated Mcl-1 degradation in human HeLa cells assessed as relative abundance at 0.3 uM after 12 hrs by Western blot analysis (reference value: 1). The class given is cell-based.
For experiment [18], the target named is T1, Protein cereblon/Apoptosis regulator Bcl-2. Put plainly: Induction of CRBN-mediated Bcl-2 degradation in human HeLa cells assessed as relative abundance at 1 uM after 12 hrs by Western blot analysis (reference value: 1). It is filed as cell-based.
The target is the same in experiment [19]. Put plainly: Induction of CRBN-mediated Bcl-2 degradation in human HeLa cells assessed as relative abundance at 10 uM after 12 hrs by Western blot analysis (reference value: 1). The class given is cell-based.
Experiment [20] has the same target. Briefly: Induction of CRBN-mediated Bcl-2 degradation in human HeLa cells assessed as relative abundance at 3 uM after 12 hrs by Western blot analysis (reference value: 1). It is filed as cell-based.
The target of experiment [21] is T2, Protein cereblon/Induced myeloid leukemia cell differentiation protein Mcl-1. Put plainly: Induction of CRBN-mediated Mcl-1 degradation in human HeLa cells assessed as relative abundance at 3 uM after 12 hrs by Western blot analysis (reference value: 1). The class given is cell-based.
For experiment [22] the target is unchanged. Briefly: Induction of CRBN-mediated Mcl-1 degradation in human HeLa cells assessed as relative abundance at 1 uM after 12 hrs by Western blot analysis (reference value: 1). It is filed as cell-based.
Experiment [23] concerns the target T1, Protein cereblon/Apoptosis regulator Bcl-2. Briefly: Induction of CRBN-mediated Bcl-2 degradation in human HeLa cells assessed as relative abundance at 10 uM measured at 4 hrs by Western blot analysis (reference value: 1). The class given is cell-based. The method in brief:
as §1

The target in experiment [24] is T2, Protein cereblon/Induced myeloid leukemia cell differentiation protein Mcl-1. Briefly: Induction of CRBN-mediated Mcl-1 degradation in human HeLa cells assessed as relative abundance at 10 uM measured at 2 hrs by Western blot analysis (reference value: 1). The class given is cell-based. The method in brief:
as §1

The target is the same in experiment [25]. Briefly: Induction of CRBN-mediated Mcl-1 degradation in human HeLa cells assessed as relative abundance at 10 uM measured at 4 hrs by Western blot analysis (reference value: 1). It is filed as cell-based. The method in brief: as §1
In experiment [26] the target is T1, Protein cereblon/Apoptosis regulator Bcl-2. Put plainly: Induction of CRBN-mediated Bcl-2 degradation in human HeLa cells assessed as relative abundance at 0.1 uM after 12 hrs by Western blot analysis (reference value: 1). It is filed as cell-based.
For experiment [27] the target is unchanged. Put plainly: Induction of CRBN-mediated Bcl-2 degradation in human HeLa cells assessed as relative abundance at 10 uM measured at 8 hrs by Western blot analysis (reference value: 1). It is filed as cell-based. The method in brief: as §1

The source made the active and inactive calls. The calls are words filed in the database; no cut-off is given here.

T1 sequence (P10415 whole entry, looked up): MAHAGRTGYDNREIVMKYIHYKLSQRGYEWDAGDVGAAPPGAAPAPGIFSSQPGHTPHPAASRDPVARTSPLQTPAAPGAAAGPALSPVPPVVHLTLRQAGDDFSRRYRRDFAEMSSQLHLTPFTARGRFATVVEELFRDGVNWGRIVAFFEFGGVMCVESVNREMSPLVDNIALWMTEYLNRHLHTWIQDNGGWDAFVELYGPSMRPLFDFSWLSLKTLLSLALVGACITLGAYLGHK
T1 sequence (Q96SW2 whole entry, looked up): as the sequence (Q96SW2 whole entry, looked up) above

As to `CN1C(=O)CCC(N2C(=O)c3cccc(NCCOCCOCCNC(=O)CCCCC(=O)NCCN4C(=O)c5cccc6c(Sc7ccc(Br)cc7)ccc(c56)C4=O)c3C2=O)C1=O` (stereo not drawn), in [1], the result was inactive.
With `CN1C(=O)CCC(N2C(=O)c3cccc(NCCCCCCNC(=O)CCCCC(=O)NCCN4C(=O)c5cccc6c(Sc7ccc(Br)cc7)ccc(c56)C4=O)c3C2=O)C1=O` (stereo not drawn), the outcome in experiment [2] was inactive. In the experiment with NCI-H23, the outcome was Active.
As for `N#CC1=C(NCCC(=O)O)c2ccc(Sc3ccc(Br)cc3)c3cccc(c23)C1=O`, in [3], the result was Active. Moreover, the fold change (FC) in experiment [4] turned out to be 1; in experiment [6], 1.1; in [7], 0.3; in [8] it was 1.1; in experiment [9], 0.6; in experiment [10], 1. Further, the fold change (FC) in experiment [11] amounted to 0.9; in [12], 1.1; in experiment [13], 0.5; in experiment [14], 0.2; in experiment [16], 1.3; in [17], 1.1. Moreover, the fold change (FC) is 1.3 in experiment [18]; 1.1 in experiment [19]; 1 in experiment [20]; 0.8 in [21]; 1.1 in [22]; 1.2 in experiment [23]. For the same compound, the fold change (FC) in experiment [24] worked out at 1; in experiment [25], 1; in experiment [26] it was 1.2; in experiment [27], 1.3. Also, the DC50 in experiment [5] is 3.6 µM. The compound further came in with an Activity in [15] of 80%.

The record behind these values is ChEMBL document CHEMBL4321796, “Proteolysis Targeting Chimeras for the Selective Degradation of Mcl-1/Bcl-2 Derived from Nonselective Target Binding Ligands” (J Med Chem, 2019).
